Laboratory results as given in ChEMBL document CHEMBL1154198, “Chemical genetics of Plasmodium falciparum” (Nature, 2010).

How the values were obtained:
Plasmodium falciparum [1] = test: ST_JUDE: Plasmodium falciparum 3D7 EC50 (uM) as measured by SYBR green dye; assay type: functional, organism-based
Plasmodium falciparum [2] = test: ST_JUDE: Plasmodium falciparum K1 EC50 (uM) as measured by SYBR green dye; assay type: functional, organism-based
Plasmodium falciparum [3] = test: ST_JUDE: Cytotoxicity against Plasmodium falciparum 3D7; assay type: functional, organism-based
How it was run: (§1)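 Asexual P. falciparum grown in human erythrocytes, exposed to compounds for 72 h, and growth read as the DNA quantity in treated versus control cultures. Dose-response run at 12 concentrations from 10 μM to 5 nM.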

Plasmodium falciparum [4] = test: ST_JUDE: Cytotoxicity against Plasmodium falciparum K1; assay type: functional, organism-based; how it was run: as §1
Plasmodium falciparum [5] = test: ST_JUDE: Cytotoxicity against Plasmodium falciparum V1/S; assay type: functional, organism-based
Toxoplasma gondii = test: ST_JUDE: Growth inhibition of to Toxoplasma gondii, in human U-2OS cells, as measured by luciferase.; assay type: functional, organism-based; details: RH, U2OS
How it was run: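 T. gondii parasites engineered to express luciferase; drug sensitivity read by luminescence.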

Trypanosoma brucei = test: ST_JUDE: Cytotoxicity using luciferase to measure ATP as an indicator of the viability of Trypanosoma brucei; assay type: functional, organism-based
Leishmania major = test: ST_JUDE: Cytotoxicity using Alamar Blue to measure viability of Leishmania major; assay type: functional, organism-based
How it was run: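 L. major promastigotes; drug susceptibility read with Alamar Blue.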

[6] = ST_JUDE: Cytotoxicity using luciferase to measure ATP as an indicator of the viability of human foreskin fibroblast cells (BJ); assay type: toxicity, cell-based
[7] = ST_JUDE: Cytotoxicity using luciferase to measure ATP as an indicator of the viability of human epithelial hepatocellular carcinoma cells (HepG2); assay type: toxicity, cell-based
[8] = ST_JUDE: Cytotoxicity using luciferase to measure ATP as an indicator of the viability of human epithelial embryonic kidney cells (HEK293); assay type: toxicity, cell-based
[9] = ST_JUDE: Cytotoxicity using luciferase to measure ATP as an indicator of the viability of human Burkitt''s lymphoma lymphoblast cells (Raji); assay type: toxicity, cell-based
Plasmodium falciparum [10] = test: ST_JUDE: Cytotoxicity against Plasmodium falciparum Dd2; assay type: functional, organism-based
Plasmodium falciparum [11] = test: ST_JUDE: Cytotoxicity against Plasmodium falciparum W2; assay type: functional, organism-based
Plasmodium falciparum [12] = test: ST_JUDE: Cytotoxicity against Plasmodium falciparum SB-A6; assay type: functional, organism-based
Plasmodium falciparum [13] = test: ST_JUDE: Cytotoxicity against Plasmodium falciparum D10 transfected with yeast DHOD; assay type: functional, organism-based

Compound	EC50 (Plasmodium falciparum [1])	EC50 (Plasmodium falciparum [2])	EC50 (Plasmodium falciparum [3])	EC50 (Plasmodium falciparum [4])	EC50 (Plasmodium falciparum [5])	EC50 (Toxoplasma gondii)	EC50 (Trypanosoma brucei)	EC50 (Leishmania major)	EC50 [6]	EC50 [7]	EC50 [8]	EC50 [9]	EC50 (Plasmodium falciparum [10])	EC50 (Plasmodium falciparum [11])	EC50 (Plasmodium falciparum [12])	EC50 (Plasmodium falciparum [13])
O=[N+]([O-])c1ccc(S(=O)(=O)N2CCN(C(=S)NCc3ccco3)CC2)cc1	185 nM	132 nM	261 nM	252 nM	269 nM	> 17400 nM	> 30400 nM	> 13600 nM	> 31700 nM	> 31700 nM	> 31700 nM	> 31700 nM	123 nM	300 nM	289 nM	316 nM
C#CC[n+]1ccn2c(C)ccc2c1CC	> 15000 nM	1380 nM	1680 nM	1420 nM	> 12800 nM	> 27300 nM	> 47700 nM	> 21300 nM	> 49800 nM	> 49800 nM	> 49800 nM	40700 nM	1540 nM	3440 nM	2530 nM	> 12800 nM
c1ccc(CCNc2ccnc3cc4ccccc4cc23)cc1	121 nM	191 nM	267 nM	671 nM	833 nM	> 17000 nM	2880 nM	> 13300 nM	6620 nM	1320 nM	7190 nM	9530 nM	150 nM	674 nM	171 nM	1000 nM
CC(C)CN1C(=O)c2ccccc2C(C(=O)Nc2cccc(C#N)c2)C1c1cccs1 (stereo not given)	58.4 nM	80.9 nM	271 nM	232 nM	296 nM	> 25700 nM	3180 nM	> 20100 nM	> 46800 nM	> 46800 nM	> 46800 nM	> 46800 nM	161 nM	196 nM	351 nM	366 nM
CCOc1ccc(/C=C2\Oc3c(ccc(O)c3CN3CCCCC3)C2=O)cc1	1290 nM	467 nM	1770 nM	500 nM	1180 nM	> 25800 nM	> 45200 nM	> 20200 nM	> 47100 nM	> 47100 nM	> 47100 nM	> 47100 nM	2140 nM	1150 nM	3390 nM	1850 nM
O=[N+]([O-])c1cc(CN2CCN(c3cccc(C(F)(F)F)c3)CC2)c2cccnc2c1O	1280 nM	1190 nM	676 nM	> 8180 nM	> 8180 nM	> 17500 nM	1350 nM	> 13600 nM	> 31900 nM	> 31900 nM	> 31900 nM	> 31900 nM	791 nM	> 8180 nM	642 nM	1080 nM
Cc1ccc(C2(c3ccc(C)cc3)CC2C(=O)Nc2ccc([N+](=O)[O-])cc2O)cc1 (stereo not given)	658 nM	582 nM	1010 nM	741 nM	1260 nM	> 21100 nM	4780 nM	> 16500 nM	11000 nM	10700 nM	11400 nM	10600 nM	2090 nM	1830 nM	1830 nM	1600 nM
COc1cc(C2CC(=O)NC3=C2C(=O)CC(c2ccccc2Cl)C3)cc(Br)c1O (stereo not given)	1280 nM	945 nM	1860 nM	1910 nM	2730 nM	> 29700 nM	16400 nM	> 23200 nM	> 54200 nM	> 54200 nM	> 54200 nM	> 54200 nM	1910 nM	1060 nM	2450 nM	1930 nM
CCCO/C(O)=C1\C(C)=NC2=C(C(=O)CC(c3ccc(OC)c(OC)c3)C2)C1c1ccccc1F (stereo not given)	50 nM	51.7 nM	111 nM	82.5 nM	106 nM	> 22500 nM	6570 nM	> 17600 nM	1.8 nM	> 41100 nM	35900 nM	> 41100 nM	89.4 nM	63.9 nM	36.3 nM	40.5 nM
CCCCCOc1ccc(N(C(C)=O)C2=C(N3CCOCC3)C(=O)c3ccccc3C2=O)cc1	327 nM	208 nM	75 nM	77.5 nM	70 nM	> 19800 nM	1840 nM	> 15500 nM	> 36200 nM	22600 nM	> 36200 nM	3260 nM	1470 nM	> 9290 nM	59.6 nM	36.2 nM
